Experiment [1] deals with S. aureus isogenic mutant lacking the dlt gene (Δdlt). Nature of the experiment: Bacterial killing assay with recombinant whole IFN-β, dlt-deficient strain. Format: cell-based, Staphylococcus aureus. Particulars: increasing concentrations of IFN-β, 3 hours, CFU.
For experiment [2], the system named is gram-negative strains of bacteria. Nature of the experiment: Killing assay with IFN-β helix 4 peptide, gram-negative bacteria. Format: cell-based. To be noted: bacteria 1×10^5/ml, 6 μM mouse helix 4 peptide, 3 hours, 37°C, CFU (Fig. 6I).
Experiment [3] concerns Staphylococcus epidermis. Briefly: Bacterial killing assay with recombinant whole IFN-β. Format: cell-based. Particulars: incubated with IFN-β (Fig. S1). In a few lines:
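Overnight cultures subcultured to mid-log (OD₆₀₀=0.4), washed in sterile PBS and renormalised to OD₆₀₀=0.4. Bacteria resuspended in assay medium and incubated with recombinant whole IFN-β or vehicle in 100 μl reactions at 37°C with shaking. Ten-fold serial dilutions plated on LB to count surviving CFU.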

Experiment [4] relates to Escherichia coli. Nature of the experiment: Bacterial killing assay with recombinant whole IFN-β. Particulars: increasing doses of IFN-β, 3 hours, CFU. Format: cell-based.
For experiment [5], the system named is Staphylococcus aureus. The experiment is described as above. It counts as cell-based. To be noted: 5×10^2 units/ml mIFN-β incubated at 37°C for 60 min, then bacteria 3 hours, CFU.

For “mIFN-β: recombinant whole mouse IFN-β (PBL Interferon)”, the “killing of Δdlt S. aureus compared to WT” value in experiment [1] is listed as “increased killing of Δdlt bacteria compared to WT”. The “antimicrobial activity against gram-negative bacteria” value in experiment [2] was “significantly less effective”. The “killing of Staphylococcus epidermis” value in experiment [3] is listed as “observed killing”. Also, the “inhibitory or killing effect on Escherichia coli” value in experiment [4] is “did not observe any inhibitory or killing effect”. Further, in experiment [5], the “killing of S. aureus after pre-incubation at 37°C” value is “killing was not lost”.

These data come from paper PMC5469413 (Journal of immunology (Baltimore, Md. : 1950), 2017).
